Consider 33 compounds from ChEMBL document CHEMBL1123811, “gem-Diphosphonate and gem-phosphonate-phosphate compounds with specific high density lipoprotein inducing activity” (1987).

Type in all cases: functional
What all share (design): concentration or dose not given beside the values

The species named for experiment [1] is Rattus norvegicus. The experiment is described as follows: Activity to induce the elevation of triglycerides of male Wistar rats. In a few lines: (§1)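 Wistar rats on normal diet; groups were vehicle control, an internal-standard diphosphonate, and test compounds. Dosed daily for 4 days; diphosphonates were dissolved in water or suspended in 1% (carboxymethyl)cellulose, 4 mL/kg. On day 5, after overnight fast, rats were killed under ether. EDTA plasma was assayed enzymatically for HDL-C after heparin-CaCl2 precipitation of VLDL/LDL, phospholipids, triglycerides and α/β-cholesterol ratio. Results are given as % of control.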

Experiment [2] is filed under the species Rattus norvegicus. The experiment in a line: Activity to induce the elevation of phospholipids of male Wistar rats. Summed up: as §1
For experiment [3], the species on record is Rattus norvegicus. The experiment is described as follows: Activity to induce the elevation of alpha/beta cholesterol ratio of male Wistar rats. Summed up:
as §1

For experiment [4], the species on record is Rattus norvegicus. The experiment is described as follows: Activity to induce the elevation of HDL(High Density Lipoproteins)-Cholesterol of male Wistar rats. In a few lines:
as §1

In the case of `CCOP(=O)(OCC)C(CCCc1ccccc1)P(=O)(OCC)OCC`, the “Percent change in plasma triglycerides versus control” value in experiment [1] is given as 46%. Further, the “Plasma phospholipids, % change versus control” value in experiment [2] was determined as 17%. For the same compound, the “Percent change in alpha/beta cholesterol ratio versus control” value in experiment [3] is 33%. The “HDL-cholesterol change relative to control (%)” value in experiment [4] turned out to be 62%.
For `COP(=O)(OC)C(O)(c1ccc(C)cc1)P(=O)(OC)OC` the same measures were 43%, 19%, 68% and 19%.
Take `O=P(O)(O)C(CCc1ccccc1)P(=O)(O)O`: the “Percent change in plasma triglycerides versus control” value in experiment [1] was -17%. Besides, in experiment [2], the “Plasma phospholipids, % change versus control” value was -16%. In addition, the “Percent change in alpha/beta cholesterol ratio versus control” value in experiment [3] is recorded as -27%. In addition, the “HDL-cholesterol change relative to control (%)” value in experiment [4] is on record as -24%.
For `COP(=O)(OC)OC(c1ccc(C)cc1)P(=O)(OC)OC` (stereo not given) the same measures were -33%, -8%, 47% and 4%.
On the same counts, the results for `O=P(O)(O)C(CCCc1ccccc1)P(=O)(O)O` are 11%, 12%, 14% and 3%.
On the same counts, the results for `CCOP(=O)(OCC)C(Cc1ccc(Cl)cc1)P(=O)(OCC)OCC` are 8%, 23%, 22% and 26%.
`COP(=O)(OC)OC(c1ccccc1Cl)P(=O)(OC)OC` (stereo not given): the “Percent change in plasma triglycerides versus control” value in experiment [1] is -42%. The “Plasma phospholipids, % change versus control” value in experiment [2] was 22%. For the same compound, the “Percent change in alpha/beta cholesterol ratio versus control” value in experiment [3] came out at 34%.
As to `CCCCOP(=O)(OCCCC)C(Cc1ccc(Cl)cc1)P(=O)(OCCCC)OCCCC`, the “Percent change in plasma triglycerides versus control” value in experiment [1] is 1%. In experiment [2], the “Plasma phospholipids, % change versus control” value is on record as 6%. Further, the “Percent change in alpha/beta cholesterol ratio versus control” value in experiment [3] was found to be 2%. The “HDL-cholesterol change relative to control (%)” value in experiment [4] is reported as 0%.
Take `COP(=O)(OC)C(O)(C(C)(C)Oc1ccc(Cl)cc1)P(=O)(OC)OC`: the “Percent change in plasma triglycerides versus control” value in experiment [1] is -33%. The “Plasma phospholipids, % change versus control” value in experiment [2] is listed as 26%. Moreover, the “Percent change in alpha/beta cholesterol ratio versus control” value in experiment [3] was -8%. Moreover, the “HDL-cholesterol change relative to control (%)” value in experiment [4] worked out at 8%.
On the same counts, the results for `COP(=O)(OC)C(CCCOc1ccccc1)P(=O)(OC)OC` are 2%, -11%, -13% and 6%.
On the same counts, the results for `COP(=O)(OC)C(O)(c1ccccc1)P(=O)(OC)OC` are 4%, 57%, 80% and 13%.
For `COP(=O)(OC)OC(c1ccc(Cl)cc1Cl)P(=O)(OC)OC` (stereo not given) the same measures were 13%, 28%, 39% and 51%.
For the compound `COP(=O)(OC)C(CCc1ccccc1)P(=O)(OC)OC`, the “Percent change in plasma triglycerides versus control” value in experiment [1] was determined as 22%. For the same compound, the “Plasma phospholipids, % change versus control” value in experiment [2] is recorded as 16%. Also, the “Percent change in alpha/beta cholesterol ratio versus control” value in experiment [3] is 82%. For the same compound, the “HDL-cholesterol change relative to control (%)” value in experiment [4] is 40%.
For the compound `COP(=O)(OC)C(O)(C(C)(C)C)P(=O)(OC)OC`, the “Percent change in plasma triglycerides versus control” value in experiment [1] turned out to be 24%. Further, the “Plasma phospholipids, % change versus control” value in experiment [2] was -43%. Also, the “Percent change in alpha/beta cholesterol ratio versus control” value in experiment [3] is 32%. For the same compound, the “HDL-cholesterol change relative to control (%)” value in experiment [4] came out at 0%.
For `COP(=O)(OC)OC(c1ccc(C(=O)c2ccc(Cl)cc2)cc1)P(=O)(OC)OC` (stereo not given) the same measures were 0%, 53%, 55% and 33%.
Take `COP(=O)(OC)OC(c1cccc(Cl)c1)P(=O)(OC)OC` (stereo not given): in experiment [1], the “Percent change in plasma triglycerides versus control” value was -37%. Further, the “Plasma phospholipids, % change versus control” value in experiment [2] came out at 14%. In experiment [3], the “Percent change in alpha/beta cholesterol ratio versus control” value stood at 69%. In addition, the “HDL-cholesterol change relative to control (%)” value in experiment [4] is 56%.
On the same counts, the results for `COP(=O)(OC)OC(c1ccccc1)P(=O)(OC)OC` (stereo not given) are 32%, 21%, 76% and 4%.
Take `COP(=O)(OC)OC(c1ccc(-c2ccccc2)cc1)P(=O)(OC)OC` (stereo not given): the “Percent change in plasma triglycerides versus control” value in experiment [1] came out at 0%. Moreover, the “Plasma phospholipids, % change versus control” value in experiment [2] is given as 18%. Further, the “Percent change in alpha/beta cholesterol ratio versus control” value in experiment [3] came out at 40%. Besides, in experiment [4], the “HDL-cholesterol change relative to control (%)” value worked out at 24%.
`CCOP(=O)(OCC)C(CCOc1ccccc1)P(=O)(OCC)OCC`: in experiment [1], the “Percent change in plasma triglycerides versus control” value is -38%. Further, in experiment [2], the “Plasma phospholipids, % change versus control” value was 25%. The “Percent change in alpha/beta cholesterol ratio versus control” value in experiment [3] was determined as 26%. Further, the “HDL-cholesterol change relative to control (%)” value in experiment [4] was 29%.
On the same counts, the results for `COP(=O)(OC)C(Cc1ccc(Cl)cc1)P(=O)(OC)OC` are 62%, 51%, 75% and 38%.
For `COc1ccc(C(OP(=O)(OC)OC)P(=O)(OC)OC)cc1` (stereo not given), the “Percent change in plasma triglycerides versus control” value in experiment [1] was determined as 41%. The “Plasma phospholipids, % change versus control” value in experiment [2] is recorded as -3%. In experiment [3], the “Percent change in alpha/beta cholesterol ratio versus control” value came to 2%. In addition, the “HDL-cholesterol change relative to control (%)” value in experiment [4] was 0%.
On to `CCCOP(=O)(OCCC)OC(c1ccc(Cl)cc1)P(=O)(OCCC)OCCC` (stereo not given), for which the “Percent change in plasma triglycerides versus control” value in experiment [1] was -17%. Also, the “Plasma phospholipids, % change versus control” value in experiment [2] is 4%. In experiment [3], the “Percent change in alpha/beta cholesterol ratio versus control” value was determined as 4%. For the same compound, in experiment [4], the “HDL-cholesterol change relative to control (%)” value was -6%.
For `CC(C)OP(=O)(OC(C)C)OC(c1ccc(Cl)cc1)P(=O)(OC(C)C)OC(C)C` (stereo not given), the “Percent change in plasma triglycerides versus control” value in experiment [1] is given as -37%. Moreover, in experiment [2], the “Plasma phospholipids, % change versus control” value is given as -20%. For the same compound, in experiment [3], the “Percent change in alpha/beta cholesterol ratio versus control” value is recorded as -46%. In addition, the “HDL-cholesterol change relative to control (%)” value in experiment [4] is recorded as -34%.
Regarding `CCOP(=O)(OCC)C(CCCOc1ccccc1)P(=O)(OCC)OCC`, the “Percent change in plasma triglycerides versus control” value in experiment [1] is listed as 0%. In addition, the “Plasma phospholipids, % change versus control” value in experiment [2] came out at 0%. The “Percent change in alpha/beta cholesterol ratio versus control” value in experiment [3] was determined as 37%. Further, the “HDL-cholesterol change relative to control (%)” value in experiment [4] was 16%.
In the case of `CCCCCC(O)(P(=O)(OC)OC)P(=O)(OC)OC`, the “Percent change in plasma triglycerides versus control” value in experiment [1] is listed as -21%. For the same compound, the “Plasma phospholipids, % change versus control” value in experiment [2] worked out at 10%. The “Percent change in alpha/beta cholesterol ratio versus control” value in experiment [3] is -17%. Besides, the “HDL-cholesterol change relative to control (%)” value in experiment [4] is on record as -16%.
On the same counts, the results for `COP(=O)(OC)C(O)(c1ccc(-c2ccccc2)cc1)P(=O)(OC)OC` are 5%, 1%, 5% and 74%.
For `COP(=O)(OC)C(O)(c1ccc2ccccc2c1)P(=O)(OC)OC` the same measures were 24%, 25%, 51% and 35%.
`COP(=O)(OC)OC(C(C)C)P(=O)(OC)OC` (stereo not given): the “Percent change in plasma triglycerides versus control” value in experiment [1] is recorded as -26%. In addition, the “Plasma phospholipids, % change versus control” value in experiment [2] came to 7%. Moreover, the “Percent change in alpha/beta cholesterol ratio versus control” value in experiment [3] was 38%. Further, in experiment [4], the “HDL-cholesterol change relative to control (%)” value is listed as 15%.
In the case of `O=P(O)(O)C(Cc1ccc(Cl)cc1)P(=O)(O)O`, in experiment [1], the “Percent change in plasma triglycerides versus control” value is on record as -146%. The “Plasma phospholipids, % change versus control” value in experiment [2] turned out to be 0%. In addition, the “Percent change in alpha/beta cholesterol ratio versus control” value in experiment [3] is given as -40%.
In the case of `COP(=O)(OC)OC(C1CCCCC1)P(=O)(OC)OC` (stereo not given), the “Percent change in plasma triglycerides versus control” value in experiment [1] was -46%. Further, in experiment [2], the “Plasma phospholipids, % change versus control” value was found to be 0%. Also, the “Percent change in alpha/beta cholesterol ratio versus control” value in experiment [3] is -20%. Further, the “HDL-cholesterol change relative to control (%)” value in experiment [4] is recorded as 5%.
As for `COP(=O)(OC)C(O)(c1ccc(C(=O)c2ccc(Cl)cc2)cc1)P(=O)(OC)OC`, the “Percent change in plasma triglycerides versus control” value in experiment [1] is reported as -16%. Further, the “Plasma phospholipids, % change versus control” value in experiment [2] worked out at 39%. Besides, the “Percent change in alpha/beta cholesterol ratio versus control” value in experiment [3] is on record as 46%. The “HDL-cholesterol change relative to control (%)” value in experiment [4] was 22%.
Regarding `COP(=O)(OC)OC(C(C)(C)c1ccc(Cl)cc1)P(=O)(OC)OC` (stereo not given), the “Percent change in plasma triglycerides versus control” value in experiment [1] was -7%. Moreover, the “Plasma phospholipids, % change versus control” value in experiment [2] is recorded as 37%. Further, in experiment [3], the “Percent change in alpha/beta cholesterol ratio versus control” value is recorded as 59%. Besides, the “HDL-cholesterol change relative to control (%)” value in experiment [4] turned out to be 56%.
With `CCCCOP(=O)(OCCCC)OC(c1ccc(Cl)cc1)P(=O)(OCCCC)OCCCC` (stereo not given), the “Percent change in plasma triglycerides versus control” value in experiment [1] is recorded as -11%. Also, the “Plasma phospholipids, % change versus control” value in experiment [2] came to 13%. For the same compound, the “Percent change in alpha/beta cholesterol ratio versus control” value in experiment [3] is listed as -53%. Further, the “HDL-cholesterol change relative to control (%)” value in experiment [4] is recorded as -10%.
